The source made the active and inactive calls. The calls are words filed in the database; no cut-off is given here.
Assays:
N2a [1] = assay: Cytotoxicity against mouse N2a-APP cells assessed as cell viability at 0.03 to 0.08 uM measured after 24 hrs by MTT assay; type: functional, cell-based; conditions: dose 0.03-0.08 µM
How it was run: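 N2a-APP cells were seeded at 1 × 10^4 cells/well and exposed for 24 h to 0.03–0.08 μM, with medium-alone controls. MTT (1 mg/mL) was added for 2 h at 37 °C and the formazan was dissolved in DMSO. Absorbance was read at 570 nm, corrected at 650 nm. Survival is given as % of untreated cells; mean ± SD, one-way ANOVA.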

N2a [2] = assay: Antialzheimer activity in mouse N2a-APP cells assessed as effect on […] expression at 0.03 to 0.08 uM measured after 24 to 48 hrs by RT-qPCR method; type: functional, cell-based; conditions: dose 0.03-0.08 µM, time 24-48 hrs
How it was run: (§1)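 Mutant APP-overexpressing N2a cells were grown in DMEM with 10% FBS and L-glutamine at 37 °C in 5% CO2. They were seeded in six-well plates at 5 × 10^5/mL (24 h) or 5 × 10^5/2 mL (48 h) and treated at 0.03–0.08 μM. Controls were pioglitazone 14 μM and medium alone. SYBR green qPCR used 20 ng cDNA, GAPDH/18S references and triplicate reactions; 2^−ΔΔCt; mean ± SD, n = 3.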

[3] = Permeability of compound assessed as retention time by PAMPA-BBB assay; type: ADME
How it was run: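 Qualitative PAMPA-BBB. The donor solution was 200 μg/mL (final) in 0.01 M PBS pH 7.4, made from a stock in 50% EtOH. The filter was coated with brain polar lipid plus cholesterol in n-dodecane, and the acceptor held PBS. Plates were incubated 4 h at 37 °C. Donor and acceptor solutions were analysed by UHPLC-UV (200–400 nm) in triplicate, and compounds were identified by retention time.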

N2a [4] = assay: Cytotoxicity against mouse N2a-APP cells assessed as cell viability at 0.03 to 0.08 uM measured after 24 hrs by MTT assay; conditions: dose 0.03-0.08 µM
N2a [5] = assay: Antialzheimer activity in mouse N2a-APP cells assessed as increase of […] expression at 0.03 to 0.08 uM measured after 24 hrs by RT-qPCR method; type: functional, cell-based; conditions: dose 0.03-0.08 µM; how it was run: as §1
N2a [6] = assay: Antialzheimer activity in mouse N2a-APP cells assessed as reduction of BACE-1 expression at 0.03 to 0.08 uM measured after 24 hrs by RT-qPCR method; type: functional, cell-based; conditions: dose 0.03-0.08 µM; how it was run: as §1
N2a [7] = assay: Antialzheimer activity in mouse N2a-APP cells assessed as reduction of BACE-1 expression at 0.03 to 0.08 uM measured after 48 hrs by RT-qPCR method; type: functional, cell-based; conditions: dose 0.03-0.08 µM; how it was run: as §1
N2a [8] = assay: Antialzheimer activity in mouse N2a-APP cells assessed as increase of […] expression at 0.03 to 0.08 uM measured after 48 hrs by RT-qPCR method; type: functional, cell-based; conditions: dose 0.03-0.08 µM; how it was run: as §1
N2a [9] = assay: Antialzheimer activity in mouse N2a-APP cells assessed as up-regulation of PGC-1alpha expression at 0.03 to 0.08 uM measured after 24 to 48 hrs by RT-qPCR method; type: functional, cell-based; conditions: dose 0.03-0.08 µM, time 24-48 hrs; how it was run: as §1

Compound | Activity (N2a [1]) | Activity (N2a [2]) | Retention_time [3] [min] | Activity (N2a [4]) | Activity (N2a [5]) | Activity (N2a [6]) | Activity (N2a [7]) | Activity (N2a [8]) | Activity (N2a [9])
O=C(/C=C/c1ccc(O)cc1)NCCc1ccc(O)cc1 [N-P-COUMAROYL TYRAMINE] | inactive | inactive | 27.32 | inactive | – | – | – | – | –
O=C(NCCc1ccc(O)cc1)c1cc2cc(O)c(O)cc2c(-c2ccc(O)c(O)c2)c1C(=O)NCCc1ccc(O)cc1 | – | – | 28.07 | – | – | – | – | – | –
O=C(/C=C/c1ccc(O)c(O)c1)NCCc1ccc(O)cc1 | inactive | – | 24.08 | inactive | Active | Active | Active | Active | Active
COc1cc(/C=C/C(=O)NCCc2ccc(O)cc2)ccc1O [N-TRANS-FERULOYL TYRAMINE] | – | – | 28.42 | – | – | – | – | – | –

Source: ChEMBL document CHEMBL5032515, “Dual Role of Phenyl Amides from Hempseed on BACE 1, PPARγ, and PGC-1α in N2a-APP Cells” (J Nat Prod, 2021)
